The results in this text go back to ChEMBL document CHEMBL1275442, “Pharmacokinetics and tissue distribution of anidulafungin in rats” (Antimicrob Agents Chemother, 2008).

What all share (assay type): ADME, organism-based
Conditions in all cases: in vivo

One data set has as its system Plasma. Briefly: AUC (0 to infinity) in F344 rat plasma assessed as total compound-derived radioactivity per gram of tissue at 5 mg/kg, iv administered as single bolus dose […]. Details: time infinity, dose 5 mg/kg, route intravenous. A digest of the protocol:
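Same F344 study: single 5 mg/kg IV [¹⁴C]anidulafungin given over about 5 min. Total drug-derived radioactivity (parent plus metabolites) counted by liquid scintillation, in […]. Noncompartmental analysis of the composite mean profile.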

In another data set the test system is Cerebrospinal fluid. Briefly: Drug level in Long Evans rat cerebrospinal fluid assessed as radioactivity per gram of tissue at 5 mg/kg, iv administered as single bolus dose measured 72 hrs postdose by autoradiography. Details: dose 5 mg/kg, route intravenous. The essentials:
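Male pigmented Long Evans (HsdBlu:LE) rats, 7.5 weeks old, 202 to 217 g, single iv [¹⁴C]anidulafungin; one rat per sampling time. Euthanized by isoflurane and cardiac-puncture exsanguination. Sagittal whole-body sections quantified by phosphorimaging autoradiography, single samples corrected for section thickness across multiple sections per tissue. Concentrations (μg eq/g drug-derived radioactivity) interpolated from least-squares standard curves per scan.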

The test system of another data set is Liver. Briefly: AUC (0 to infinity) in F344 rat liver at 5 mg/kg, iv administered as single bolus dose. Also on record: time infinity, dose 5 mg/kg, route intravenous. A digest of the protocol: (§1)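 Male F344 rats, 10–11 weeks, 223.6–243.8 g, given one IV dose of [¹⁴C]anidulafungin, 5 mg/kg, over about 5 min. Tissues and blood sampled at 0.083–72 h (n = 3 rats per time). Parent drug measured by HPLC; LLOQ/ULOQ were 20/5,120 ng/ml for plasma and 220/56,320 ng/g for tissue. Noncompartmental parameters taken from the composite mean profile.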

A further data set deals with Zone of skin. Briefly: AUC (0 to infinity) in F344 rat skin at 5 mg/kg, iv administered as single bolus dose. Also on record: time infinity, dose 5 mg/kg, route intravenous. A digest of the protocol: as §1
Another data set relates to Kidney. As to the kind of experiment: Tmax in F344 rat kidney assessed as total compound-derived radioactivity at 5 mg/kg, iv administered as single bolus dose […]. Details: dose 5 mg/kg, route intravenous. A digest of the protocol: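 Male F344 rats, 10 to 11 weeks old and 223.6 to 243.8 g, got one iv dose of [14C]anidulafungin at 5 mg/kg over about 5 min. Blood, CSF, kidney, liver, lung, quadriceps, spleen and skin were sampled predose and at 0.083 to 72 h, 3 rats per time. Total radioactivity (parent plus metabolites) was measured by liquid scintillation counting. Parameters were noncompartmental, from a composite mean profile.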

Take `CCCCCOc1ccc(-c2ccc(-c3ccc([14C](=O)N[C@H]4C[C@@H](O)[C@@H](O)NC(=O)[C@@H]5[C@@H](O)[C@@H](C)CN5C(=O)[C@H]([C@@H](C)O)NC(=O)[C@H]([C@H](O)[C@@H](O)c5ccc(O)cc5)NC(=O)[C@@H]5C[C@@H](O)CN5C(=O)[C@H]([C@@H](C)O)NC4=O)cc3)cc2)cc1` [14C-ANIDULAFUNGIN]: the AUC with Plasma was 177.87 ugequiv.hr/g; in the data set on Liver it was 767.22 µg·h/g; with Zone of skin, 124.11 µg·h/g. In addition, the Drug uptake in the data set on Cerebrospinal fluid is 3.37 ugequiv. In addition, in the data set with Kidney, the Tmax – broadly, the time at which the peak concentration occurs – turned out to be 30 min.
